Only a selection was taken, and hits are over-represented in it overall.
T cruzi HTS: inhibitors of intracellular Trypanosoma cruzi, primary screen, cell-based, plate reader, single point, set 2; intracellular Trypanosoma cruzi in host cells; AID 651903, 2012; 22,000 compounds, 4.9% hits; activity score (inhibition), % at 5.01 µM; in the data active = activity score above about 55%;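 also: parasites and compound incubated about four days before reading; 0% = median of neutral control wells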
A1 apoptosis 2: A1 inhibitors via caspase activation, primary screen, cell-based, luminescence, HTS, two replicates; caspase activation, % (test concentration not listed); MEF A1-2A-BIM cells, caspase-Glo luminescence, 3 h; percent of clofoctol response, DMSO zero; 24,000 tested, under 10 active; in the data active = caspase activation above about 5.9%
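Evaluation: Caspase-3/7 activity from luminescence increase | Assay system: A1-2A-BIM mouse embryonic fibroblasts | Quantity: 2500 MEF cells/well | Medium: RPMI-1640 plus 10% FBS | Detection: Caspase-Glo 3/7 luminescence, 1 h at room temperature | Dosing: 50 nL compound per well, pinned | Timing: Cells settled overnight, compound exposure 3 h at 37 °C, 5% CO2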
INS-1E ATP HTS: protection of INS-1E cells from cytokine death, primary screen, ATP luminescence, single point; INS-1E cytokine-induced death, 48 h; normalised: neutral wells 0, positive control 100; protection from cytokine-induced ATP loss, % at 10 µM; 20,000 compounds, 0.1% hits; AID 488910, 2010;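 active = mean replicate protection from cytokine-induced ATP loss at least 50% and at least 75% of replicates each reaching 50%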
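Material: INS-1E rat cells; Quantity: 8000 cells/well; Buffer or medium: phenol-red-free RPMI with 5% fetal bovine serum; Probe or stimulus: cytokine cocktail of IFN-γ, TNF-α and IL-1β; Compound dosing: single test concentration per compound, delivered by pin transfer; Incubation: 48 h co-treatment, 10 min post-lysis read; Signal: CellTiter-Glo luminescence.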
An asterisk follows results filed as active; . = no result given.

SMILES	T cruzi HTS	A1 apoptosis 2	INS-1E ATP HTS
C[C@@H]1CN([C@@H](C)CO)C(=O)Cc2cc(NC(=O)Nc3ccc(C(F)(F)F)cc3)ccc2O[C@@H]1CN(C)S(=O)(=O)c1ccc(Cl)cc1	80.5*	.	-22.6
C[C@H](CO)N1C[C@H](C)[C@H](CN(C)Cc2ccc(C(F)(F)F)cc2)Oc2c(NC(=O)Nc3ccc4c(c3)OCO4)cccc2C1=O	19.6	.	-18.6
COc1cc(/C=N/NC(=O)c2cccc(C(=O)NO)c2)ccc1O	-13.4	0.2	-8.4
C[C@H](CO)N1C[C@H](C)[C@@H](CN(C)Cc2ccc(Oc3ccccc3)cc2)Oc2ccc(NC(=O)Cc3cn(C)c4ccccc34)cc2C1=O	-5.6	.	-38.9
C[C@H](CO)N1C[C@H](C)[C@H](CN(C)C(=O)Nc2ccc(F)cc2)Oc2ncc(C#Cc3ccc(C(F)(F)F)cc3)cc2C1=O	87.7*	.	.
C[C@H]1CN([C@@H](C)CO)C(=O)c2cccc(NS(=O)(=O)c3ccc(Cl)cc3)c2O[C@H]1CN(C)Cc1ccc(Oc2ccccc2)cc1	43.5	.	-20.3
COc1ccc([Si](C)(C)[C@H]2[C@H](CCn3cc(CCO)nn3)O[C@@]3(C(=O)N(C)c4ccccc43)[C@@H]2C)cc1	.	-0.1	.
C[C@H]1CN([C@@H](C)CO)C(=O)c2cccc(NC(=O)c3nc4ccccc4s3)c2O[C@@H]1CN(C)Cc1ccccc1	51.2	.	-34.0
C[C@@H]1CCCCO[C@@H](CN(C)S(C)(=O)=O)[C@@H](C)CN([C@@H](C)CO)C(=O)c2cc(NC(=O)C3CCCCC3)ccc2O1	.	-0.6	.
C[C@H]1CN([C@@H](C)CO)C(=O)c2cccc(N(C)C)c2O[C@H]1CN(C)Cc1ccc(C(=O)Nc2ccccc2N)cc1	58.8*	-0.2	1.8
C[C@@H]1CN([C@@H](C)CO)C(=O)Cc2cc(NC(=O)CCC(F)(F)F)ccc2O[C@H]1CN(C)S(=O)(=O)c1cn(C)cn1	.	0.4	.
Cc1cccc(CN(C)C[C@@H]2Oc3ncc(-c4cccc(C(F)(F)F)c4)cc3C(=O)N([C@H](C)CO)C[C@@H]2C)c1	63.4*	.	.
C[C@@H]1CN([C@@H](C)CO)C(=O)c2cccc(NC(=O)Nc3ccccc3)c2O[C@@H]1CN(C)Cc1ccc(Oc2ccccc2)cc1	-16.4	.	-43.6
C[C@H]1CN([C@@H](C)CO)C(=O)Cc2cc(NS(=O)(=O)c3ccc(F)cc3)ccc2O[C@H]1CN(C)C(=O)Nc1cccc2ccccc12	-3.3	.	-2.9
C[C@@H]1CN([C@H](C)CO)C(=O)Cc2cc(NC(=O)Nc3ccc(C(F)(F)F)cc3)ccc2O[C@H]1CN(C)S(=O)(=O)c1ccc(Cl)cc1	32.7	.	-62.0
COc1ccc(NC(=O)Nc2ccc3c(c2)CC(=O)N([C@H](C)CO)C[C@@H](C)[C@@H](CN(C)Cc2ccc(Oc4ccccc4)cc2)O3)cc1	71.7*	.	-22.4
C[C@@H]1CN([C@H](C)CO)C(=O)Cc2cc(NC(=O)Nc3ccc(C(F)(F)F)cc3)ccc2O[C@@H]1CN(C)Cc1ccc2c(c1)OCO2	62.0*	-0.1	-59.0
Cc1cccc(CN(C)C[C@@H]2Oc3ncc(C#CCN(C)C)cc3C(=O)N([C@H](C)CO)C[C@@H]2C)c1	2.7	.	.
Cc1noc(C)c1S(=O)(=O)Nc1ccc2c(c1)CC(=O)N([C@@H](C)CO)C[C@H](C)[C@@H](CN(C)Cc1ccccc1)O2	26.6	-0.6	2.4
COc1ccc(NC(=O)Nc2ccc3c(c2)CC(=O)N([C@@H](C)CO)C[C@@H](C)[C@@H](CN(C)Cc2ccc(Oc4ccccc4)cc2)O3)cc1	60.3*	2.2	-12.3
C[C@@H]1CN([C@@H](C)CO)C(=O)c2cc(NS(=O)(=O)c3cn(C)cn3)ccc2O[C@@H](C)CCCCO[C@@H]1CN(C)C(=O)Nc1ccc(C(F)(F)F)cc1	.	0.8	.
Cc1ccc(S(=O)(=O)N(C)C[C@@H]2Oc3c(NC(=O)C4CCOCC4)cccc3C(=O)N([C@H](C)CO)C[C@H]2C)cc1	-10.6	-2.2	4.5
C[C@H](CO)N1C[C@H](C)[C@H](CN(C)Cc2ccc(Cl)c(Cl)c2)Oc2ccc(NC(=O)C3CC3)cc2C1=O	4.8	-0.8	-9.0
C[C@@H]1CN([C@H](C)CO)C(=O)c2cccc(NC(=O)Nc3cccc4ccccc34)c2O[C@@H]1CN(C)Cc1ccc(Cl)c(Cl)c1	11.7	-0.5	-19.5
C[C@@H]1CN([C@@H](C)CO)C(=O)c2cccc(NC(=O)Nc3ccc4c(c3)OCO4)c2O[C@@H]1CN(C)Cc1ccc(Oc2ccccc2)cc1	73.1*	.	-31.0
C[C@@H]1CN([C@H](C)CO)C(=O)c2cccc(NC(=O)c3ccncc3)c2O[C@@H]1CN(C)Cc1ccc(-c2ccccc2)cc1	66.7*	-1.4	-20.9

Bioassay records: PubChem, Broad Institute
